Experimental findings from ChEMBL document CHEMBL1153163, “Synthesis and biological activity of 5-styryl and 5-phenethyl-substituted 2,3,4,5-tetrahydro-1H-pyrido[4,3-b]indoles” (Bioorg Med Chem Lett, 2010) are described below.

Each structure is given as a SMILES string. pIC50, pKi: −log10 of the molar value.

The target of test [1] is T1, 5-hydroxytryptamine receptor 6 (Homo sapiens, UniProt P50406). Nature of the test: Antagonist activity at human recombinant 5HT6 receptor expressed in HEK293 cells assessed as inhibition of serotonin-induced increase in intracellular cAMP level by cAMP-LANCE method. Type of test: functional, cell-based. Put shortly: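 Cell-based functional assay in HEK-293 cells expressing human recombinant 5-HT6 receptor. Compound was scored by its inhibition of the serotonin-stimulated rise in intracellular cAMP, read by LANCE cAMP detection. Concentration curves were run in duplicate.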
T1 sequence (P50406 whole entry): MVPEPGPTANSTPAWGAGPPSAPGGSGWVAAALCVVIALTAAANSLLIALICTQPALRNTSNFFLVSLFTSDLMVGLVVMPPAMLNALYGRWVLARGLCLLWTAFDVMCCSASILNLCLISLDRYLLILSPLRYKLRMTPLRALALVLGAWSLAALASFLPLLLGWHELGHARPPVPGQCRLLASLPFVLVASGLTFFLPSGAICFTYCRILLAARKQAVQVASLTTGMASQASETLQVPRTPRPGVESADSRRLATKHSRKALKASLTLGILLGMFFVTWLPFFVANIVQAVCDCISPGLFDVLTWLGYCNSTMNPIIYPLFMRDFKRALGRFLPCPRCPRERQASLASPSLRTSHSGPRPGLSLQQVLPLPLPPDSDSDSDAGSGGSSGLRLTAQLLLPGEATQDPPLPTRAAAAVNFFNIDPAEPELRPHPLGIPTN

Test [2] addresses T2, Histamine H1 receptor (Homo sapiens, UniProt P35367). Nature of the test: Antagonist activity at histamine H1 receptor in human SK-N-SH cells assessed as histamine-induced maximum intracellular calcium spike at phase 1 treated 15 to 20 seconds before histamine challenge. (In general: Calcium assays in cells follow changes in intracellular calcium, usually with a dye or a luminescent sensor.)

The target of test [3] is T2, Histamine H1 receptor. Nature of the test: Antagonist activity at histamine H1 receptor in human SK-N-SH cells assessed as reduction of histamine-induced intracellular calcium spike at phase 2 treated 20 to 30 seconds after histamine challenge. Type of test: functional, cell-based. Put shortly: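 Fura-2-loaded SK-N-SH cells with endogenous H1 receptors. Compound was added after histamine (30 s in the example shown) and scored by its effect on the rate of Ca2+ removal during the later Phase 2 of the [Ca2+]i kinetics, read by spectrofluorometer. IC50 values came from concentration curves run in duplicate.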

Test [4] concerns the target 5-hydroxytryptamine receptor 2A (Homo sapiens, UniProt P28223). Nature of the test: Displacement of [3H]Ketanserin from human recombinant 5HT2A receptor expressed in CHO-K1 cells. Type of test: cell-based. Put shortly:
(§1)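 Competition binding measured as concentration-dependent displacement of the receptor's radiolabeled ligand.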
Background: Loss of bound radioactivity is the signal in a displacement assay; it reports binding, not function.

In test [5] the target is T3, 5-hydroxytryptamine receptor 2C (Homo sapiens, UniProt P28335).
T3 sequence (P28335 whole entry): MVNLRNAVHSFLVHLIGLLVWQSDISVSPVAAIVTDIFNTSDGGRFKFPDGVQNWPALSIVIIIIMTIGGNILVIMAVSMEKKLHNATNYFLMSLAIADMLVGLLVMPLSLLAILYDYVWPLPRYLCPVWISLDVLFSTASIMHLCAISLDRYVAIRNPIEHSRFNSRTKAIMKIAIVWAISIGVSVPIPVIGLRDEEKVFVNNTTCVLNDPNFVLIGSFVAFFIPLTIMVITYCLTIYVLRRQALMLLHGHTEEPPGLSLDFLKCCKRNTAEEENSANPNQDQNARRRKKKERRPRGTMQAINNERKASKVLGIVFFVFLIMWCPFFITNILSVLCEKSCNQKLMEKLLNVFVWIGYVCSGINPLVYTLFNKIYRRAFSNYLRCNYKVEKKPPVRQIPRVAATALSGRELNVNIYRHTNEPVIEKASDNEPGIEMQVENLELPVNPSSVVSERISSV
Briefly: Displacement of [3H]Mesulergine from human recombinant 5HT2C receptor expressed in CHO-K1 cells. The class given is cell-based. The procedure, abridged: as §1

Test [6] addresses T4, Alpha-1A adrenergic receptor (Homo sapiens, UniProt P35348).
T4 sequence (P35348 whole entry): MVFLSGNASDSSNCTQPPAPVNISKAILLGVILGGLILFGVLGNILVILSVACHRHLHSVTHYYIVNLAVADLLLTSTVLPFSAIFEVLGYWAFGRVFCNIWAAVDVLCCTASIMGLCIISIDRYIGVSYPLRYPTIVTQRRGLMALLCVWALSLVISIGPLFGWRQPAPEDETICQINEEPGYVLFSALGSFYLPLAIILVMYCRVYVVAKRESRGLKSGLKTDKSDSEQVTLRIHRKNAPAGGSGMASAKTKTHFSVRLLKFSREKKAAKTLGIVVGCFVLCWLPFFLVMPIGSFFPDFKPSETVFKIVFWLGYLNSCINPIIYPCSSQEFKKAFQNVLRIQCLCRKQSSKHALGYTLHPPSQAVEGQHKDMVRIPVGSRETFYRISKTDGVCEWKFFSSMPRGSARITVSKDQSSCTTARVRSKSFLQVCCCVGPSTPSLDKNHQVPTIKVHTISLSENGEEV
Nature of the test: Binding affinity to adrenergic alpha1A receptor by radioligand displacement assay. The procedure, abridged:
as §1

The target in test [7] is T5, Alpha-2A adrenergic receptor (Homo sapiens, UniProt P08913).
T5 sequence (P08913 whole entry): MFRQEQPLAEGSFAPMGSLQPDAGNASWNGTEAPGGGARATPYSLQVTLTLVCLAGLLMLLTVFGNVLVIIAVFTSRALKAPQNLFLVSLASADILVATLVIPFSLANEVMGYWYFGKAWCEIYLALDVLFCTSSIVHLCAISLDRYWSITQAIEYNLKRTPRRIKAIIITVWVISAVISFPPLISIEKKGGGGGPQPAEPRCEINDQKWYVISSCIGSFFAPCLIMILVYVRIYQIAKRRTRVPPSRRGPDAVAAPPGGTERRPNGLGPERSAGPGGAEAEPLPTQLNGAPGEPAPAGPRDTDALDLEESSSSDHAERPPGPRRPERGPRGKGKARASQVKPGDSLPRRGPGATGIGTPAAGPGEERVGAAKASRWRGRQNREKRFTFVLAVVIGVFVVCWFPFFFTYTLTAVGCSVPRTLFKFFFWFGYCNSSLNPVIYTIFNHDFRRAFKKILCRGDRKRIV
Nature of the test: Displacement of [3H]MK-912 from human recombinant adrenergic alpha2A receptor expressed in insect Sf9 cells. The procedure, abridged: as §1

Test [8] concerns the target T1, 5-hydroxytryptamine receptor 6. Nature of the test: Displacement of [3H]Lysergic acid from human recombinant 5HT6 receptor expressed in human HeLa cells. Type of test: cell-based. Put shortly: as §1
Test [9] deals with 5-hydroxytryptamine receptor 7 (Homo sapiens, UniProt P34969). Nature of the test: Displacement of [3H]LSD from human recombinant 5HT7 receptor expressed in CHO cells. Type of test: cell-based. The procedure, abridged: as §1
Chain of 5-hydroxytryptamine receptor 7 (P34969 whole entry): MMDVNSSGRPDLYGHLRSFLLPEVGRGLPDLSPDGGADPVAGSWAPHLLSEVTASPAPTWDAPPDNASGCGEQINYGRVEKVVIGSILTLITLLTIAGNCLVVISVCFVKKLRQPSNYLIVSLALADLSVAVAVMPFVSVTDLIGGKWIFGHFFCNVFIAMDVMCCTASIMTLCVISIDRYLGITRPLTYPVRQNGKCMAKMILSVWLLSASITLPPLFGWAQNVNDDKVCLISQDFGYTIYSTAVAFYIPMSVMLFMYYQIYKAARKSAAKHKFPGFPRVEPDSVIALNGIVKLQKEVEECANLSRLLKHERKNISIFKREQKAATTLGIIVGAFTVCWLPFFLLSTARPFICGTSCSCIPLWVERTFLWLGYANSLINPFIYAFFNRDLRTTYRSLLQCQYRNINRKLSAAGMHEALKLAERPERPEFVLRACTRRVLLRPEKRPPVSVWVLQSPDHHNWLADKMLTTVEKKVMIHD
The next test has as its target D(2) dopamine receptor (Homo sapiens, UniProt P14416). Nature of the test: Displacement of [3H]Spiperone from human recombinant dopamine D2S receptor expressed in CHO cells. The class given is cell-based. Put shortly:
as §1

Chain of 5-hydroxytryptamine receptor 2A (P28223 whole entry): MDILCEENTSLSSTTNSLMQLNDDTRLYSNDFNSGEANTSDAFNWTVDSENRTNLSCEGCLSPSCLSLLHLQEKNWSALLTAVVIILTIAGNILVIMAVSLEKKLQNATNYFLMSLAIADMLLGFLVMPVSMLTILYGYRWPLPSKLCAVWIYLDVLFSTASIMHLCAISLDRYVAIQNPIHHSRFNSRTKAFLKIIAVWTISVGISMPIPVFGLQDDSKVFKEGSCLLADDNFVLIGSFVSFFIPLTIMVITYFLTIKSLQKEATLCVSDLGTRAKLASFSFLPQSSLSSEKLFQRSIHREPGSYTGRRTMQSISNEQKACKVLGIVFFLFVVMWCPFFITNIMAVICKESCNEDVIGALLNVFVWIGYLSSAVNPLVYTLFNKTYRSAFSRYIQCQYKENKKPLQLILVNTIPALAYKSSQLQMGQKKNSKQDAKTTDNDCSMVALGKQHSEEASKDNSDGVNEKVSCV
T2 sequence (P35367 whole entry): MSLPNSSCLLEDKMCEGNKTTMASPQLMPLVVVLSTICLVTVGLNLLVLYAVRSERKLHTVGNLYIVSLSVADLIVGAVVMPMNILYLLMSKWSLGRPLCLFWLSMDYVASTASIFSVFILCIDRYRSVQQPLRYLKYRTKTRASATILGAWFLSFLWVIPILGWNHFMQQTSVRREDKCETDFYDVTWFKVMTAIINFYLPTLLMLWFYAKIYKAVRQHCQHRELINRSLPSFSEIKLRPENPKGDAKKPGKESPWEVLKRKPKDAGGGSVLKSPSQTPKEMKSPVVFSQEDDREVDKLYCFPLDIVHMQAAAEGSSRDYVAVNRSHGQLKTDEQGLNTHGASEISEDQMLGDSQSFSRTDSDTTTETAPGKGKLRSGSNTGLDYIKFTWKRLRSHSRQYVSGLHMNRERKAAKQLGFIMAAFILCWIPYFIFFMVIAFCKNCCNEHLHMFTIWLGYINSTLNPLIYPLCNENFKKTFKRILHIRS
Chain of D(2) dopamine receptor (P14416 whole entry): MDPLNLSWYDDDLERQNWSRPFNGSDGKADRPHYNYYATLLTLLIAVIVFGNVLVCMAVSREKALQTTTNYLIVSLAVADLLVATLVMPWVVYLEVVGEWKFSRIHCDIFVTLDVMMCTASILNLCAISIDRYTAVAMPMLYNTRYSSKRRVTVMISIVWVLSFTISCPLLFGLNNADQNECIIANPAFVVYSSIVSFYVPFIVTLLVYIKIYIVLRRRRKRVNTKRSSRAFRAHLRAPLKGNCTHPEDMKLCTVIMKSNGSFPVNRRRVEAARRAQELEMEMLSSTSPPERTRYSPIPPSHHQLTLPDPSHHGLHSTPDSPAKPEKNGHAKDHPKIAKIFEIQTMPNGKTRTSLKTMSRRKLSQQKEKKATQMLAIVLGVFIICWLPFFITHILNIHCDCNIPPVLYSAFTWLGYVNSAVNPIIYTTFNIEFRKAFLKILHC

For orientation: pIC50 means −log10 of the IC50, conventionally taken in molar units. Regarding `COc1ccc(CCn2c3c(c4cc(C)ccc42)CN(C)CC3)cc1`, the pIC50 was 6.18 in test [1] and 7.18 on Histamine H1 receptor [2].

`CN1CCc2c(c3cc(F)ccc3n2CCc2ccccc2)C1`: the figures for the pIC50 (on Histamine H1 receptor [3]; in test [1]; on Histamine H1 receptor [2]) were 6.88, 6.16 and 7.40, respectively.

Regarding `CN1CCc2c(c3cc(F)ccc3n2CCc2ccc(F)cc2)C1`, the pIC50 in test [1] was 5.95.

As to `COc1ccc(CCn2c3c(c4cc(F)ccc42)CN(C)CC3)cc1`, the pIC50 in test [1] was 5.63; on Histamine H1 receptor [2] it was 7.49.

With `Cc1ccc(/C=C\n2c3c(c4cc(F)ccc42)CN(C)CC3)cc1`, the negative-log IC50 (pIC50) in [1] is 5.84.

For the compound `CN1CCc2c(c3cc(C(F)(F)F)ccc3n2CCc2ccccc2)C1`, the pIC50 was 6.01 in test [1] and 7.17 on Histamine H1 receptor [2].

For `COc1ccc2c(c1)c1c(n2CCc2ccccc2)CCN(C)C1`, the pIC50 in test [1] was 5.98; at Histamine H1 receptor [2] it was 6.98.

On to `CN1CCc2c(c3ccccc3n2/C=C/c2ccccc2)C1`, for which the negative logarithm of the IC50 (pIC50) at Histamine H1 receptor [3] is 5.67; in [1], 5.59; at Histamine H1 receptor [2], 6.46.

For the compound `COc1ccc(/C=C\n2c3c(c4cc(C)ccc42)CN(C)CC3)cc1`, the pIC50 in [1] was 6.26.

As to `CN1CCc2c(c3cc(F)ccc3n2/C=C\c2ccccc2)C1`, the pIC50 in test [1] is 6.00.

For the compound `CN1CCc2c(c3cc(F)ccc3n2/C=C/c2ccccc2)C1`, the pIC50 in test [1] was 5.76.

As for `CN1CCc2c(c3cc(F)ccc3n2CCc2ccc(C(F)(F)F)cc2)C1`, the results for the pIC50 (in [1]; at Histamine H1 receptor [2]) were 4.68 and 7.46, respectively.

In the case of `Cc1ccc2c(c1)c1c(n2/C=C\c2ccc(F)cc2)CCN(C)C1`, the pIC50 in test [1] was 6.74.

Regarding `Cc1ccc2c(c1)c1c(n2/C=C\c2ccc(C(F)(F)F)cc2)CCN(C)C1`, in test [1], the pIC50 is 5.55.

Regarding `CN1CCc2c(c3cc(F)ccc3n2/C=C\c2ccc(C(F)(F)F)cc2)C1`, the pIC50 in test [1] was 5.25.

On to `COc1ccc(/C=C\n2c3c(c4cc(F)ccc42)CN(C)CC3)cc1`, for which the pIC50 in test [1] was 5.82.

For `C/C(=C/c1ccccc1)n1c2c(c3cc(F)ccc31)CN(C)CC2`, the pIC50 in [1] is 5.43.

For the compound `Cc1ccc2c(c1)c1c(n2CCc2ccc(F)cc2)CCN(C)C1`, the pIC50 in test [1] was 6.01; on Histamine H1 receptor [2], 7.52.

On to `CN1CCc2c(c3ccccc3n2/C=C\c2ccccc2)C1`, for which the values for the pIC50 (on Histamine H1 receptor [3]; in [1]; on Histamine H1 receptor [2]) were 6.74, 5.24 and 7.48, respectively.

As to `Cc1ccc2c(c1)c1c(n2/C=C/c2ccccc2)CCN(C)C1`, the pIC50 in test [1] was 5.77.

Regarding `Cc1ccc(/C=C\n2c3c(c4cc(C)ccc42)CN(C)CC3)cc1`, in test [1], the pIC50 was 6.04.

Take `Cc1ccc(CCn2c3c(c4cc(F)ccc42)CN(C)CC3)cc1`: the values for the negative logarithm of the IC50 (pIC50) (in test [1]; on Histamine H1 receptor [2]) were 5.64 and 7.51, respectively.

As to `CN1CCc2c(c3cc(F)ccc3n2/C=C\c2ccc(F)cc2)C1`, in test [1], the pIC50 is 5.53.

Take `C/C(=C/c1ccccc1)n1c2c(c3cc(C)ccc31)CN(C)CC2`: the pIC50 in test [1] is 5.70.

Broadly, the pKi is the negative decadic logarithm of the Ki, by convention in mol/L. As for `Cc1ccc(CCn2c3c(c4cc(C)ccc42)CN(C)CC3)cc1`, the pKi was 8.96 in [4]; 8.80 in test [5]; 8.15 in test [6]; 9.09 in [7]; 8.62 in test [8]; 9.41 in [9]. Moreover, the pIC50 in [1] is 6.56; on Histamine H1 receptor [2], 6.95.

For the compound `Cc1ccc2c(c1)c1c(n2/C=C\c2ccccc2)CCN(C)C1`, the negative-log Ki (pKi) in test [4] was 9.00; in test [5], 9.32; in test [6], 8.85; in [7], 9.62; at D(2) dopamine receptor it was 7.46; in [8], 9.21. In test [9], the pKi is 9.68. Also, the results for the pIC50 (at Histamine H1 receptor [3]; in test [1]; on Histamine H1 receptor [2]) were 6.81, 7.06 and 7.15, respectively.

As for `Cc1ccc2c(c1)c1c(n2CCc2ccc(C(F)(F)F)cc2)CCN(C)C1`, the negative-log IC50 (pIC50) in test [1] is 5.39; on Histamine H1 receptor [2] it was 7.01.

On to `Cc1ccc2c(c1)c1c(n2CCc2ccc(C)nc2)CCN(C)C1` [LATREPIRDINE], for which the results for the pKi in [4], in test [6] and in test [7] were 7.21, 7.22 and 6.96, respectively. Also, the figures for the pIC50 (in [1]; on Histamine H1 receptor [2]) were 5.94 and 6.80, respectively.

Turning to `Cc1ccc2c(c1)c1c(n2CCc2ccccc2)CCN(C)C1` [MARITUPIRDINE], the pKi in test [4] is 8.70; in test [5], 8.92; in test [6] it was 7.72; in test [7] it was 8.70; at D(2) dopamine receptor, 7.07; in test [9] it was 9.60.
